Among the data in ChEMBL document CHEMBL1147832, “Flexible synthesis and biological evaluation of novel 5-deoxyadenophorine analogues” (Bioorg Med Chem Lett, 2006) are Ki, inhibition and IC50 values, retold here.

Assay [1] in a line: Inhibition of yeast alpha glucosidase. Further details: species or system Saccharomyces cerevisiae.
The target of another assay is Alpha-galactosidase (Coffea arabica, UniProt Q5DUH8). The assay is described as follows: Inhibition of green coffee alpha galactosidase.
Assay [2] deals with T1, Beta-galactosidase (Aspergillus niger) (UniProt P29853).
T1 sequence (whole entry): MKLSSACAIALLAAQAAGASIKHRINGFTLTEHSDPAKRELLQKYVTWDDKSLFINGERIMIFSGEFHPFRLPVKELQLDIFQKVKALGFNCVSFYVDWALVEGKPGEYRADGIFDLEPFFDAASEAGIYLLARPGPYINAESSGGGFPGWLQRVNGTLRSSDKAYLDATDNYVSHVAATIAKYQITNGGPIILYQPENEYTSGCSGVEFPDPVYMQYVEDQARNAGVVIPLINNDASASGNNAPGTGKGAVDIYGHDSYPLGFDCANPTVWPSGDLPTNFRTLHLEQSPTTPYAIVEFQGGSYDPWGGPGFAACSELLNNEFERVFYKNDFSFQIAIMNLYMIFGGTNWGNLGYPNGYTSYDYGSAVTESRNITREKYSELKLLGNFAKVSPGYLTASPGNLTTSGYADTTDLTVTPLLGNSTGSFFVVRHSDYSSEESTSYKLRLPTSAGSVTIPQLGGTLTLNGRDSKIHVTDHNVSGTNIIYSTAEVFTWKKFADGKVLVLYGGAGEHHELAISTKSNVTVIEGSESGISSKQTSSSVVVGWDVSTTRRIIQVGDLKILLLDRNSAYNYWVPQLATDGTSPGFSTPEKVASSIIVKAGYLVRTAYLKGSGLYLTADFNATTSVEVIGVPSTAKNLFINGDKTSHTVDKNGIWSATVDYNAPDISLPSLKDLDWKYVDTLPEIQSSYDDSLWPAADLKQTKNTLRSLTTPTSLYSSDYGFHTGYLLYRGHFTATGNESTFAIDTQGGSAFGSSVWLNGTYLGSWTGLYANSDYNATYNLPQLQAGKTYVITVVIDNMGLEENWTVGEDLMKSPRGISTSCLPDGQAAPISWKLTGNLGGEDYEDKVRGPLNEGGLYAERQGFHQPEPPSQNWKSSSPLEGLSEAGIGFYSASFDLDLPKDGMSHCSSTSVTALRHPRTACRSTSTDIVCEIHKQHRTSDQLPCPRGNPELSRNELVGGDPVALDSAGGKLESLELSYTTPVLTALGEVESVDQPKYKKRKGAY
The assay is described as follows: Inhibition of Aspergillus beta galactosidase at 1 mM. The method in brief:
(§1)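 Commercial enzymes: yeast α-glucosidase, almond β-glucosidase, green coffee bean α-galactosidase, Aspergillus β-galactosidase. Each was run at its optimum pH and temperature with the matching p-nitrophenyl glycoside at a substrate concentration equal to the calculated Km. Inhibitor was at 1 mM final. Low-pH reactions were stopped with 400 mM Na2CO3. Released p-nitrophenol was read at 405 nm, giving % inhibition.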

Assay [3] concerns the target T2, Alpha-glucosidase-like (Oryza sativa Japonica Group) (UniProt A0A5S6RD55).
T2 sequence (whole entry): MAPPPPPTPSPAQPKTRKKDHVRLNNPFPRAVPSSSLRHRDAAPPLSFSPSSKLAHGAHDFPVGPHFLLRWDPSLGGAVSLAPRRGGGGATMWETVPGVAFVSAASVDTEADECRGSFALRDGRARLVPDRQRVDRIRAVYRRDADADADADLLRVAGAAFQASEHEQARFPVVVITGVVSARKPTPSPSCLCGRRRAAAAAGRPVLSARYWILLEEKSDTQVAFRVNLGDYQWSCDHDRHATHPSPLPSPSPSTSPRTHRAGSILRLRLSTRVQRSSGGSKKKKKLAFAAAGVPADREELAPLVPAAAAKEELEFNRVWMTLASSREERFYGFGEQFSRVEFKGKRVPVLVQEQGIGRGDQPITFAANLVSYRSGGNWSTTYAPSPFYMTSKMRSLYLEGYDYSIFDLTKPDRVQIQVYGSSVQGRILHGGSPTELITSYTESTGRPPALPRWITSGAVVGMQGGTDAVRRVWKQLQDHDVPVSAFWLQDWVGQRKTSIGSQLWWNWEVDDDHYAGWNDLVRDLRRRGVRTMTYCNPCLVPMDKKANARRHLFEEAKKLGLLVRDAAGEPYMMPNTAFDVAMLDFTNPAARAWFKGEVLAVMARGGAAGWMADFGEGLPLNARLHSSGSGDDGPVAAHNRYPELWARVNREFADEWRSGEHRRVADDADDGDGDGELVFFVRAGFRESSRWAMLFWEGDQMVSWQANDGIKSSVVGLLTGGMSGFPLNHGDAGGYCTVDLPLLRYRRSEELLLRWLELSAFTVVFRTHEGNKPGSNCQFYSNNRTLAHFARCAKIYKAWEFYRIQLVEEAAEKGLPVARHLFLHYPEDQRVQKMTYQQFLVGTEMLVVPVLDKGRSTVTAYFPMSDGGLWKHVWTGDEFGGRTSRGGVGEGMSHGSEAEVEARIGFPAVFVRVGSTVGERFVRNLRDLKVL
The assay is described as follows: Inhibition of rice alpha glucosidase at 1 mM.

A further assay deals with T3, Beta-galactosidase (Bos taurus, UniProt Q58D55).
T3 sequence (Q58D55 whole entry): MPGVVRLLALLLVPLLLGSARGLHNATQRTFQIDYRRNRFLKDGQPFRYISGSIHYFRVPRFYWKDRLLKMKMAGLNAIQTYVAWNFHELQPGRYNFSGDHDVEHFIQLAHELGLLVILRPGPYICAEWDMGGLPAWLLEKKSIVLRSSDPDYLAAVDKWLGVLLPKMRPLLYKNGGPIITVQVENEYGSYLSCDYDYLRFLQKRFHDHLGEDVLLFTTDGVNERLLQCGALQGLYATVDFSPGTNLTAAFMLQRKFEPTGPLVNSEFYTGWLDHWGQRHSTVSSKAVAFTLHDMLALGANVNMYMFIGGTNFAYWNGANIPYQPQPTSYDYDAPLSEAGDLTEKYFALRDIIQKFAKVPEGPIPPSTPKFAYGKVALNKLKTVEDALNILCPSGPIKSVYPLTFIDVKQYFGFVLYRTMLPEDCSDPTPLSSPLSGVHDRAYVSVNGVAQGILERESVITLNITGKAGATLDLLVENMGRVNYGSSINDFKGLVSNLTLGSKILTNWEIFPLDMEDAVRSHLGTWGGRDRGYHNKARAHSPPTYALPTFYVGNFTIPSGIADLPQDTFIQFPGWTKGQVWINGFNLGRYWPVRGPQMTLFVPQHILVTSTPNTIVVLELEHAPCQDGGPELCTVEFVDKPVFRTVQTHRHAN
Briefly: Inhibition of bovine liver beta galactosidase.

A further assay relates to Saccharomyces cerevisiae. The assay is described as follows: Inhibition of yeast alpha glucosidase at 1 mM. The method in brief: as §1
For assay [4], the target named is Alpha-galactosidase (Coffea arabica) (UniProt Q5DUH8). The assay is described as follows: Inhibition of green coffee alpha galactosidase at 1 mM. The method, boiled down:
as §1

Chain of Alpha-galactosidase (Q5DUH8 whole entry): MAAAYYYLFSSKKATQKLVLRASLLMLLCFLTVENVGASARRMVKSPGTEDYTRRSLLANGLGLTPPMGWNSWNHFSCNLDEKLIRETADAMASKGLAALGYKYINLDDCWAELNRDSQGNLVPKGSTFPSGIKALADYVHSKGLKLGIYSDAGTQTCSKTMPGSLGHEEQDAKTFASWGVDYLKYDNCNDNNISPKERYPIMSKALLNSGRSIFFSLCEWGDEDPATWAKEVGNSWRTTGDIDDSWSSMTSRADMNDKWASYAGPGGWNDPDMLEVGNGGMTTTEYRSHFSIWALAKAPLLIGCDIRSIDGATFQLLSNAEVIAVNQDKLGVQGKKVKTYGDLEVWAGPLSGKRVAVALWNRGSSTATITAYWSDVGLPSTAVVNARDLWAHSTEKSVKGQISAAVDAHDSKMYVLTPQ
Chain of Alpha-galactosidase (Coffea arabica) (Q5DUH8 as listed by the source): as the sequence (Q5DUH8 whole entry) above

Turning to `CCCCCCC[C@@H]1C[C@@H](O)[C@@H](O)[C@@H](CO)N1`, the Ki – broadly, a dissociation constant, usually derived from enzyme kinetics or from competition with a known ligand – in assay [1] was found to be 154 µM; at Alpha-galactosidase, 141 µM. The inhibition (usually the share of the control response that was lost under treatment) in assay [2] was below 40%.

Consider `CC[C@@H]1C[C@H](O)[C@@H](O)[C@@H](CO)N1`, for which the IC50 (usually the midpoint of a concentration-inhibition curve) against Alpha-galactosidase came out at 6.4 µM; at Beta-galactosidase, 34 µM. In assay [3], this molecule had an inhibition below 40%.

Regarding `CCCCCCC[C@@H]1C[C@H](O)[C@@H](O)[C@@H](CO)N1`, the inhibition (in the assay with Saccharomyces cerevisiae; in assay [4]; in assay [2]) was below 40% in each case.

As for `CCCCCCCCCCC[C@@H]1C[C@H](O)[C@@H](O)[C@@H](CO)N1`, in assay [1], the affinity, expressed as Ki, was 196 µM. In addition, the inhibition in assay [4] and in assay [2] was below 40% in each case.

As to `CCC[C@@H]1C[C@H](O)[C@@H](O)[C@@H](CO)N1`, the inhibition (in the assay with Saccharomyces cerevisiae; in assay [4]; in assay [2]) was below 40% each time.

Take `CC[C@@H]1C[C@@H](O)[C@@H](O)[C@@H](CO)N1`: the Ki in assay [1] turned out to be 123 µM; at Alpha-galactosidase it was 721 µM. Besides, in assay [2], the inhibition is below 40%.

As to `CCCC[C@@H]1C[C@H](O)[C@@H](O)[C@@H](CO)N1`, the inhibition (in the assay on Saccharomyces cerevisiae; in assay [4]; in assay [2]) was below 40% throughout.
